ChEMBL document CHEMBL1629660, “Pharmacodynamics of tigecycline against phenotypically diverse Staphylococcus aureus isolates in a murine thigh model” (Antimicrob Agents Chemother, 2009)

How the values were obtained:
[1] = r2 of fT>MIC in methicillin-sensitive methicillin-sensitive Staphylococcus aureus ATCC 29213-infected neutropenic ICR mouse
[2] = fAUC/MIC in community acquired methicillin-resistant Staphylococcus aureus isolate 147-infected neutropenic ICR mouse at 50% effective exposure index; type: functional
Method in brief: (§1)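 Single-dose serum PK in infected neutropenic mice (sc 6.25–50 mg/kg; HPLC; two-compartment fit; AUC by trapezoidal rule; lower doses simulated). Free fraction from ultrafiltration of spiked mouse serum, in triplicate. Free exposures divided by modal MIC and plotted against 24-h log10 CFU change with a sigmoidal Emax model; EI50, EI80 and stasis values read from the fitted curves.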

[3] = fAUC/MIC in methicillin-sensitive Staphylococcus aureus ATCC 25923-infected neutropenic ICR mouse at 80% effective exposure index; type: functional
[4] = Protein binding in methicillin-sensitive Staphylococcus aureus ATCC 29213-infected neutropenic ICR mouse serum at 12 µg/ml by HPLC; conditions: read-out: PB (converted)
[5] = Plasma protein binding in human; type: ADME, cell-free; conditions: read-out: PPB (converted)
[6] = Protein binding in methicillin-sensitive Staphylococcus aureus ATCC 29213-infected neutropenic ICR mouse serum at 25 mg/kg, sc by HPLC; type: ADME, organism-based; parameters: dose 25 mg/kg, route subcutaneous; conditions: read-out: PB (converted)
[7] = Elimination half life in neutropenic ICR mouse infected with methicillin-sensitive Staphylococcus aureus ATCC 29213 at 12.5 mg/kg, sc by HPLC; type: ADME, organism-based; parameters: dose 12.5 mg/kg, route subcutaneous; conditions: in vivo, read-out: beta t1/2 (converted)
Method in brief: (§2)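 Neutropenic female ICR mice (cyclophosphamide 150 and 100 mg/kg ip, 4 days and 1 day before inoculation), both thighs inoculated im with ~10^7 CFU/ml of ATCC 29213. Single sc doses of 50, 25, 12.5 or 6.25 mg/kg. Cardiac blood taken from groups of six at 8–12 times over 0.5–24 h. Serum measured by HPLC (linear 0.05–5 µg/ml). Two-compartment fit by nonlinear least squares; AUC by trapezoidal rule.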

[8] = AUC (0 to 24 hrs) in neutropenic ICR mouse infected with Staphylococcus aureus ATCC 29213 at 6.25 mg/kg, sc by HPLC; type: ADME, organism-based; parameters: time < 24 hr, dose 6.25 mg/kg, route subcutaneous; conditions: plasma
Method in brief: as §2

[9] = Cmax in neutropenic ICR mouse infected with Staphylococcus aureus ATCC 29213 at 12.5 mg/kg, sc by HPLC; type: ADME, organism-based; parameters: dose 12.5 mg/kg, route subcutaneous; conditions: in vivo
Method in brief: as §2

[10] = fAUC/MIC in methicillin-sensitive Staphylococcus aureus ATCC 29213-infected neutropenic ICR mouse at 50% effective exposure index; type: functional
Method in brief: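 fT>MIC, fCmax/MIC and fAUC/MIC were built from the serum pharmacokinetics, protein binding, modal broth-microdilution MIC (triplicate, CLSI) and 24-h thigh CFU change. Each index was fit to a sigmoidal Emax model. EI50, EI80 and stasis exposures were taken from each isolate's curve.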

[11] = fAUC/MIC in hospital-acquired methicillin-resistant Staphylococcus aureus isolate 152-infected neutropenic ICR mouse at stasis dose; type: functional
Method in brief: as §1

[12] = Cmax in neutropenic ICR mouse infected with Staphylococcus aureus ATCC 29213 at 25 mg/kg, sc by HPLC; type: ADME, organism-based; parameters: dose 25 mg/kg, route subcutaneous; conditions: in vivo
Method in brief: as §2

[13] = Tmax in neutropenic ICR mouse infected with Staphylococcus aureus ATCC 29213 at 6.25 mg/kg, sc by HPLC; type: ADME, organism-based; parameters: dose 6.25 mg/kg, route subcutaneous; conditions: in vivo
Method in brief: as §2

[14] = Plasma protein binding in mouse; type: ADME, cell-free; conditions: read-out: PPB (converted)
[15] = r2 for fT>MIC in hospital-acquired methicillin-resistant Staphylococcus aureus isolate 56-infected neutropenic ICR mouse
[16] = r2 for fAUC/MIC in methicillin-sensitive Staphylococcus aureus ATCC 29213-infected neutropenic ICR mouse
[17] = Tmax in neutropenic ICR mouse infected with Staphylococcus aureus ATCC 29213 at 50 mg/kg, sc by HPLC; type: ADME, organism-based; parameters: dose 50 mg/kg, route subcutaneous; conditions: in vivo
Method in brief: as §2

[18] = fAUC/MIC in hospital-acquired methicillin-resistant Staphylococcus aureus isolate 152-infected neutropenic ICR mouse at 50% effective exposure index; type: functional
Method in brief: as §1

[19] = r2 of fCmax/MIC in community acquired methicillin-resistant Staphylococcus aureus isolate 147-infected neutropenic ICR mouse
[20] = r2 for fAUC/MIC in community acquired methicillin-resistant Staphylococcus aureus isolate 156-infected neutropenic ICR mouse
[21] = r2 for fCmax/MIC in community acquired methicillin-resistant Staphylococcus aureus isolate 156-infected neutropenic ICR mouse
[22] = fAUC/MIC in community acquired methicillin-resistant Staphylococcus aureus isolate 156 infected-immunocompetent ICR mouse at 1.56 […], sc QD; type: functional
Method in brief: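 Derived from neutropenic-mouse serum PK (HPLC, two-compartment fit) with ultrafiltration protein-binding correction, divided by modal MIC.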

[23] = Protein binding in methicillin-sensitive Staphylococcus aureus ATCC 29213-infected neutropenic ICR mouse serum at 1.5 µg/ml by HPLC; conditions: read-out: PB (converted)
[24] = r2 for fT>MIC in community acquired methicillin-resistant Staphylococcus aureus isolate 144-infected neutropenic ICR mouse
[25] = Protein binding in methicillin-sensitive Staphylococcus aureus ATCC 29213-infected neutropenic ICR mouse serum at 6.25 mg/kg, sc by HPLC; type: ADME, organism-based; parameters: dose 6.25 mg/kg, route subcutaneous; conditions: read-out: PB (converted)
[26] = r2 for fAUC/MIC in community acquired methicillin-resistant Staphylococcus aureus isolate 147-infected neutropenic ICR mouse
[27] = fAUC/MIC in community acquired methicillin-resistant Staphylococcus aureus isolate 147-infected neutropenic ICR mouse at stasis dose; type: functional
Method in brief: as §1

[28] = fAUC/MIC in hospital-acquired methicillin-resistant Staphylococcus aureus isolate 56-infected neutropenic ICR mouse at 50% effective exposure index; type: functional
Method in brief: as §1

[29] = system: Staphylococcus aureus; assay: Antimicrobial activity against methicillin-sensitive Staphylococcus aureus ATCC 25923 infected in neutropenic ICR mouse assessed as change in bacterial load after 24 hrs; type: functional
Method in brief: (§3)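 Female ICR mice (~25 g) made neutropenic with cyclophosphamide 150 and 100 mg/kg ip, 4 and 1 days before infection. Each thigh inoculated im with 0.1 ml of ~10^7 CFU/ml from an overnight subculture. Tigecycline sc (0.2 ml) given 2 h later as single or multiple doses of 1.56–50 mg/kg, 1.56–400 mg/kg/day, 3 mice/group. Saline-injected controls. Thighs harvested at 24 h, homogenized in saline, plated on blood agar; log10 CFU change vs 0-h controls.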

[30] = system: Staphylococcus aureus; assay: Antimicrobial activity against community acquired methicillin-resistant Staphylococcus aureus isolate 156 infected in neutropenic ICR mouse assessed as change in bacterial load after 24 hrs; type: functional
Method in brief: as §3

[31] = Elimination half life in neutropenic ICR mouse infected with methicillin-sensitive Staphylococcus aureus ATCC 29213 at 6.25 mg/kg, sc by HPLC; type: ADME, organism-based; parameters: dose 6.25 mg/kg, route subcutaneous; conditions: in vivo, read-out: beta t1/2 (converted)
Method in brief: as §2

[32] = Protein binding in methicillin-sensitive Staphylococcus aureus ATCC 29213-infected neutropenic ICR mouse serum at 12.5 mg/kg, sc by HPLC; type: ADME, organism-based; parameters: dose 12.5 mg/kg, route subcutaneous; conditions: read-out: PB (converted)

Question: With CN(C)c1cc(NC(=O)CNC(C)(C)C)c(O)c2c1C[C@H]1C[C@H]3[C@H](N(C)C)C(O)=C(C(N)=O)C(=O)[C@@]3(O)C(O)=C1C2=O [TIGECYCLINE] as the compound, how does the r2 [1] read?
Answer: Its r2 is 0.699%.

Question: What about the fAUC/MIC [2] of the same compound?
Answer: The fAUC/MIC was 1.5.

Question: What about the fAUC/MIC [3] of the same compound?
Answer: Its fAUC/MIC is 7.

Question: And the fraction unbound [4]?
Answer: The fraction unbound was 0.08.

Question: And the fraction unbound [5]?
Answer: The fraction unbound was 0.29.

Question: What about the fraction unbound [6] of the same compound?
Answer: Its fraction unbound is 0.075.

Question: What about the half-life [7] of the same compound?
Answer: Its half-life is 10.1 h.

Question: What about the AUC(0-t) at 24 h [8] of the same compound?
Answer: The AUC(0-t) at 24 h was 4800 ng·h/mL.

Question: And the Cmax [9]?
Answer: The Cmax was 2380 ng/mL.

Question: And the fAUC/MIC [10]?
Answer: The fAUC/MIC was 0.6.

Question: What about the fAUC/MIC [11] of the same compound?
Answer: The fAUC/MIC was 1.6.

Question: What about the Cmax [12] of the same compound?
Answer: The Cmax was 5330 ng/mL.

Question: What about the Tmax [13] of the same compound?
Answer: The Tmax was 4.8 min.

Question: And the fraction unbound [14]?
Answer: The fraction unbound was 0.188.

Question: And the r2 [15]?
Answer: Its r2 is 0.341%.

Question: And the r2 [16]?
Answer: The r2 was 0.983.

Question: What about the Tmax [17] of the same compound?
Answer: Its Tmax is 0.74 h.

Question: And the fAUC/MIC [18]?
Answer: Its fAUC/MIC is 1.5.

Question: What about the r2 [19] of the same compound?
Answer: Its r2 is 0.892.

Question: What about the r2 [20] of the same compound?
Answer: Its r2 is 0.97.

Question: What about the r2 [21] of the same compound?
Answer: Its r2 is 0.88.

Question: And the fAUC/MIC [22]?
Answer: The fAUC/MIC was 1.8.

Question: And the fraction unbound [23]?
Answer: Its fraction unbound is 0.173.

Question: And the r2 [24]?
Answer: Its r2 is 0.552%.

Question: And the fraction unbound [25]?
Answer: The fraction unbound was 0.188.

Question: What about the r2 [26] of the same compound?
Answer: Its r2 is 0.966.

Question: What about the fAUC/MIC [27] of the same compound?
Answer: Its fAUC/MIC is 1.7.

Question: What about the fAUC/MIC [28] of the same compound?
Answer: The fAUC/MIC was 2.5.

Question: What about the log10CFU/ml [29] of the same compound?
Answer: Its log10CFU/ml is 1.4.

Question: And the log10CFU/ml [30]?
Answer: Its log10CFU/ml is 2.1.

Question: What about the half-life [31] of the same compound?
Answer: The half-life was 10.5 h.

Question: What about the fraction unbound [32] of the same compound?
Answer: The fraction unbound was 0.121.
